Compounds with a hit are over-represented: about 4.8% of the library has one in this group of screens.
PAFAH1B2 inh – inhibitors of human PAFAH1B2; hit rate 1.2% among 340,000; P68402; inhibition, % at 3.39 µM; recombinant PAFAH1B2, FP-rhodamine activity probe, fluorescence polarization;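 active means inhibition above the mean of all tested compounds plus 3 SD, cut at about 24% in these data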;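 further: 0% = enzyme with DMSO and 100% = wells lacking PAFAH1B2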
Target sequence (P68402 whole entry, looked up): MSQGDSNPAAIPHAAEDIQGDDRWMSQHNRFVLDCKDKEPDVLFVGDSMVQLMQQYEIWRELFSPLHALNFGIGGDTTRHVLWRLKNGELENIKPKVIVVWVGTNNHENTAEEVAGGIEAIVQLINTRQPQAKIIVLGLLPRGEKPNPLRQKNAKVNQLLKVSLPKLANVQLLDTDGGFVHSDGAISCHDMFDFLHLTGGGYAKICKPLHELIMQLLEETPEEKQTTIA
PAFAH2 FP inh – inhibitors of human PAFAH2 | Q99487 | inhibition, % at 3.39 µM | recombinant PAFAH2, FP-rhodamine activity probe, fluorescence polarization | AID 492956 | hit rate 0.99% among 340,000;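 active means inhibition above the mean over all tested compounds plus 3 SD, cut at about 30% in these data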;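 further: inhibitors block probe labeling of enzyme so polarization drops; 0% = enzyme with DMSO and 100% = wells lacking PAFAH2 protein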
UCH37 inh – inhibitors of human deubiquitinating enzyme UCH37; inhibition, % (test concentration not listed); AID 588478; purified proteasome/UCH37, Ub-AMC cleavage fluorescence; hit rate 0.33% among 330,000;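 active means mean inhibition over replicate wells above about 20%, limit read from the data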;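 further: 0% = compound-free wells with enzyme and 100% = wells lacking proteasome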
Target sequence (Q9Y5K5 whole entry, looked up): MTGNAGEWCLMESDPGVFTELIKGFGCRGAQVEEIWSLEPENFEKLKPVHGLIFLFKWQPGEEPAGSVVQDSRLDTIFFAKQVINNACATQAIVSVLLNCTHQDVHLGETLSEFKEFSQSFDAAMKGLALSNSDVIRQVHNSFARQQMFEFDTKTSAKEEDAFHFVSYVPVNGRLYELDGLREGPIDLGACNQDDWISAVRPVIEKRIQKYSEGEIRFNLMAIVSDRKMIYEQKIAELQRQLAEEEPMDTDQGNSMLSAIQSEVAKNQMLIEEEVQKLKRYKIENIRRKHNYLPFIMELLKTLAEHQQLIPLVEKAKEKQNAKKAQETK
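Reagent: Ub-AMC substrate; assay system: Proteasome-associated human UCH37 deubiquitinase; controls: no-proteasome and no-compound wells; read-out: % inhibition of Ub-AMC cleavage fluorescence; timing: 30 min preincubation with enzyme, 25 min cleavage at room temperature; signal: AMC fluorescence from Ub-AMC cleavage, excitation 355 nm, emission 460 nm; buffer or medium: Tris-HCl pH 7.4 plus ovalbumin, ATP-MgCl2, DTT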
PAFAH1B3 FP inh – PAFAH1B3 (human) inhibition; Q15102; recombinant PAFAH1B3, FP-rhodamine probe, fluorescence polarization; inhibition, % at 3.39 µM; hit rate 0.28% among 340,000; AID 492972;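 active means inhibition above the screen-wide average of all tested compounds plus 3 SD, cut at about 25% in these data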;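 further: 0% = enzyme with DMSO only and 100% = wells lacking PAFAH1B3 protein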
pPAFAH inh – inhibitors of human plasma PAF acetylhydrolase (pPAFAH). hit rate 1.5% among 330,000. recombinant pPAFAH, FP-rhodamine probe fluorescence polarization. inhibition, % at 3.39 µM;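 active means inhibition above the mean inhibition across the screen plus 3 SD, cut at about 25% in these data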;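 further: inhibitors block binding of the rhodamine activity-based probe so polarization drops; 0% = enzyme with DMSO and 100% = wells lacking pPAFAH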
GRIN3A LBD mod – modulators (binders) of human NR3A ligand-binding domain | NR3A LBD differential scanning fluorimetry, Tm shift; 0% = protein alone, 100% = glycine-bound protein | Tm shift relative to glycine control, % at 25 µM | hit rate 2.5% among 340,000;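 active means melting temperature shift of at least 10% of the positive control shift, at one fixed dose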
PAFAH2 confirm – PAFAH2 (human) inhibition, confirmed; shares compounds with PAFAH2 FP inh; inhibition, % at 3.39 µM; recombinant PAFAH2, FP-rhodamine activity probe, fluorescence polarization; hit rate 65% among 2,300;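 active means mean inhibition over three repeats above a set limit taken from the earlier primary screen, cut at about 30% in these data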;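 further: inhibitor blocks binding of rhodamine activity probe so polarization falls; 0% = enzyme with DMSO and 100% = wells lacking PAFAH2 protein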
Starred values were filed as active, the others as inactive; . = no result given.

SMILES	PAFAH1B2 inh	PAFAH2 FP inh	UCH37 inh	PAFAH1B3 FP inh	pPAFAH inh	GRIN3A LBD mod	PAFAH2 confirm
CCOC(=O)c1ccc(N2C(=O)C3CCOc4ccccc4C32)cc1 (centres undefined)	9	80*	2	10	-1	0	63*
COc1cc(/C=C/C(=O)OCC(=O)NC2CC2)cc(S(=O)(=O)N2CCc3ccccc32)c1OC	3	53*	6	4	8	2	38*
N#Cc1c(NC(=O)c2ccccc2)sc2c1CCC2	6	-2	-36	11	-1	4	.
CC1CCCCC1NC(=O)COC(=O)c1ccc2ncsc2c1 (centres undefined)	7	84*	1	11	-3	4	78*
Cc1ccc(-n2c(C)nc3ccsc3c2=O)cc1	1	-5	5	7	-7	-2	.
O=c1c2c(nc3c(-c4cccc5ccccc45)c[nH]n13)CCC2	1	68*	-33	6	11	1	69*
CCN(CC)S(=O)(=O)c1cccc(NC(=O)COC(=O)C2=COCCO2)c1	9	30*	2	15	6	0	11
O=C(NN=Cc1ccc2c(c1)OCO2)c1ccco1	.	.	6	.	.	.	.
O=C1CCCC(O)=C1N=Nc1ccc(Cl)c(Cl)c1	4	33*	4	-2	6	-1	9
Cc1ccc(C(=O)OCC(=O)Nc2ccc(Cl)cn2)s1	4	71*	1	9	8	0	63*
Cc1cc(C)cc(NC(=O)COC(=O)c2ccc(CN3CCCC3=O)cc2)c1	5	86*	-3	-2	14	0	85*
O=C(OCc1cc(=O)n2c(n1)sc1ccccc12)c1ccc(O)cc1	0	34*	-13	4	5	-7	7
CCCN(CCC)Cc1c(C(=O)NN=C/C(C)=C\c2ccco2)nnn1-c1nonc1N	.	.	6	.	.	.	.
CCOc1cccc(C=NNc2ccc(S(=O)(=O)N(CC)CC)cn2)c1O	.	.	3	.	.	.	.
O=C1CCC/C=C/C[C@H](CC(=O)N(CCO)Cc2ccccc2)C(=O)N[C@@H](Cc2ccccc2)CO1	5	45*	3	-7	2	-1	29
Cc1ccsc1C(=O)OCC(=O)NCCCc1ccccc1	11	30*	6	-1	13	1	13
CNC(=S)NN=Cc1ccc(-c2ccc(C(=O)O)cc2)o1	.	.	-50	.	.	.	.
O=C(COC(=O)/C=C/c1ccc([N+](=O)[O-])cc1)NCc1ccco1	2	13	2	9	6	-2	.
Cc1ccc(S(=O)(=O)N(C)C)cc1NC(=O)COC(=O)c1ccc2c(c1)OCCO2	9	64*	2	6	11	-8	64*
COc1ccc(/C=C/C(=O)OCC(=O)N2CCCCCC2)c(OC)c1	1	44*	1	-11	-1	0	36*
Cc1cc(N)n2nc(-c3ccccc3)cc2n1	1	-7	-14	3	5	-22	.
O=c1c(C(c2c(O)nc3n(c2=O)CCS3)c2cccc3ccccc23)c(O)nc2n1CCS2	3	37*	0	-3	-5	0	26
CN(CCCS(=O)(=O)[O-])c1ccc(/C=C/c2ccc3ccccc3[n+]2C)cc1	2	-7	3	9	.	0	.
COc1cccc(C=NNC(=O)CN(CCc2ccccc2)S(=O)(=O)c2ccc(NC(C)=O)cc2)c1	.	.	5	.	.	.	.
CC(=NNC(=O)C(O)c1ccccc1)c1ccc(Br)s1 (centres undefined)	.	.	3	.	.	.	.
SMILES	PAFAH1B2 inh	PAFAH2 FP inh	UCH37 inh	PAFAH1B3 FP inh	pPAFAH inh	GRIN3A LBD mod	PAFAH2 confirm
O=C(CC12CC3CC(CC(C3)C1)C2)NN=Cc1ccncc1	.	.	6	.	.	.	.
COc1cc(S(=O)(=O)Nc2cccc(C)c2)ccc1N=Cc1c(C)[nH]n(-c2ccccc2)c1=O	.	.	.	.	9	.	.
Cc1ccc(CCNC(=O)CCNS(=O)(=O)c2ccc3c(c2)oc(=O)n3C)cc1	6	4	-1	4	9	0	.
O=C(OCC(=O)c1ccc[nH]1)c1ccc(C(F)(F)F)cc1	0	3	5	11	19	2	.
O=[N+]([O-])c1cc(-c2ccc(C=Nc3nc4ccccn4c3-c3ccco3)o2)ccc1Cl	.	.	-14	.	.	.	.
O=C(COC(=O)C1=COCCO1)Nc1ccc(Oc2ccccc2)cc1	-4	83*	0	-1	6	1	77*
COc1cc(C(=O)OCC(=O)NCCC2=CCCCC2)ccc1OCC(C)C	4	41*	3	-2	7	0	43*
Cc1cnc(C(=O)Nc2nnc(SCc3c(Cl)cccc3Cl)s2)cn1	1	60*	-2	13	-1	-25	50*
CON=Cc1cn(-c2ccc(Cl)cc2)nn1	.	.	-2	.	.	.	.
O=c1oc(-c2cc3ccccc3o2)nc2sc3c(c12)CCCC3	-7	69*	-39	0	2	-3	68*
O=c1c2c([nH]c3ccccc13)C(=C1CCCC1)CC2	9	33*	-6	12	16	4	7
Cc1cc(C)c(S(=O)(=O)N2CCC(C(=O)NCc3ccncc3)CC2)c(C)c1	-6	101*	0	1	-2	0	-1
CC(CC(=O)Nc1ccc(Cl)cc1C(F)(F)F)=NNC(=O)c1cccs1	.	.	4	.	.	.	.
O=C(CCNC(=O)c1ccccc1Cl)NN=Cc1ccc(O)cc1	.	.	1	.	.	.	.
CN(C)c1ccc(Nc2ccc([N+](=O)[O-])cn2)cc1	3	2	6	-2	6	-1	.
O=C(NCCCCc1ccccc1)NC[C@@H]1CC[C@@H](Cc2ccc(-c3ccccc3)cc2)O1	5	0	0	5	9	-1	.
Cc1ccc(S(=O)(=O)N(C)C)cc1NC(=O)COC(=O)c1ccc(Cl)cc1	6	35*	2	10	6	1	26
O=C(N/N=C/c1c(O)n(Cc2ccccc2)c(=O)c2ccccc12)c1cccnc1	5	16	-2	20	19	-3	.
COC(=O)c1ccc(C=NNc2nc(-c3ccccc3)cs2)cc1	.	.	-13	.	.	.	.
CC1CCCC(NC(=O)COC(=O)c2cccs2)C1C (centres undefined)	0	81*	0	3	3	-2	85*
S=C(NCC1CCCO1)N1CCN(c2ccccc2)CC1 (centres undefined)	0	5	5	2	5	-3	.
CCC(=NNC(=O)c1ccccc1Cl)c1ccc(Br)s1	.	.	4	.	.	.	.
CN(C)S(=O)(=O)c1cccc(C(=O)OCC(=O)Nc2ccc3c(c2)OCCO3)c1	2	41*	0	-2	11	3	40*
O=C(Cn1nc2ccccc2n1)N/N=C/c1cc(Cl)cc([N+](=O)[O-])c1O	9	30*	.	3	.	0	15
